A selection: hits, their analogues and other compounds. The true share with any hit is near 5.8%.
Pf Dd2 growth: P. falciparum Dd2 growth inhibition; SYBR Green, 72 h; stronger effect = lower value; activity change, % at 10 µM; 94,000 compounds, 2.3% hits; in the data active means activity change below about -80%; inconclusive means no clear call, values can overlap the other calls
T cruzi growth-1: T. cruzi proliferation inhibition; T. cruzi beta-gal in NIH3T3, GalScreen luminescence, 90 h; AID 624255; 77,000 compounds, 5.9% hits; inhibition, % at 8.34 µM;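 active means mean inhibition above about 93%, with at least 55% of replicates each passing it, limit read from the data, passing the limit was not always enough; inconclusive means only one of those two conditions holds; inactive means neither condition holds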
GASC1 inh: blocks human GASC-1 (KDM4C) demethylase activity; 96,000 compounds, 0.15% hits; inhibition, % at 12.5 µM; Q9H3R0; GST-KDM4C 2-372, H3K9me3 peptide, LANCE TR-FRET;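 active means mean replicate inhibition above about 25%, with at least 55% of replicates also reaching it, limit read from the data, passing the limit was not always enough; inconclusive means only one of those two conditions met; inactive means neither condition met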
Target sequence (Q9H3R0 2-372 limits assumed): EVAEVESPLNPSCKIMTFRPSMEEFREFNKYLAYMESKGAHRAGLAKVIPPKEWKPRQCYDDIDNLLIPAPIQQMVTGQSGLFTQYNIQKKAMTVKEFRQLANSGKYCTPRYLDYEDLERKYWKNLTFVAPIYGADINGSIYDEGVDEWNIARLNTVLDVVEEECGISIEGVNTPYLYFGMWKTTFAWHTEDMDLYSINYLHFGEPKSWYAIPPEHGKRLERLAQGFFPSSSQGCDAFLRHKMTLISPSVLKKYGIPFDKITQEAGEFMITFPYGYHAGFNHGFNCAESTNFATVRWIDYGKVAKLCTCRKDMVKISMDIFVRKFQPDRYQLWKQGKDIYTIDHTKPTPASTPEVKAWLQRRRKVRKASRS
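Test system: N-terminal GST-fused human GASC-1 (KDM4C) fragment, residues 2-372; quantity: GASC-1 enzyme at 10 nM final in reaction; dosing: single dose; schedule: 30 min demethylation and 1 h detection at room temperature; signal: LANCE TR-FRET, excitation 340 nm, emissions 618 and 671 nm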
IDH1 R132H inh: blocks human IDH1 R132H reductase activity. O75874. diaphorase/resazurin fluorescence, 60 min. inhibition, % at 10 µM. 70,000 compounds, 0.18% hits. AID 624101; in the data active means inhibition above about 34%; inconclusive means no clear call, values can overlap the other calls; inactive means below about 11%
T cruzi growth-2: blocks T. cruzi growth in NIH3T3 host cells; AID 651739; T. cruzi beta-gal in NIH3T3, GalScreen luminescence, 90 h; shares compounds with T cruzi growth-1; 5,600 compounds, 72% hits; inhibition, % at 8.35 µM;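 active means mean replicate inhibition above about 95% and at least 55% of replicates individually reaching it, limit read from the data; inconclusive means only one of the two criteria is met; inactive means neither criterion is met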
T cruzi growth-3: Trypanosoma cruzi proliferation inhibition. shares compounds with T cruzi growth-1. T. cruzi beta-gal in NIH3T3, GalScreen luminescence, 90 h. inhibition, % at 2.09 µM. 5,600 compounds, 21% hits;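 active means mean inhibition above about 95%, with at least 55% of replicates also reaching it, limit read from the data; inconclusive means meets just one of the two conditions; inactive means meets neither condition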
NIH3T3 tox: NIH/3T3 (mouse) viability loss | shares compounds with T cruzi growth-1 | NIH/3T3 viability, CellTiter-Glo ATP luminescence, 90 h | cytotoxicity (signal decrease), % at 8.35 µM | 5,600 compounds, 14% hits;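 active means mean signal decrease across replicates above about 35% based on untreated-well scatter, with enough replicates individually passing, limit read from the data; inconclusive means no rule stated though some were filed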
NIH3T3 tox 2: cytotoxicity in mouse NIH/3T3 fibroblasts. NIH/3T3 viability, CellTiter-Glo ATP luminescence, 90 h. shares compounds with T cruzi growth-1. AID 651744. 5,600 compounds, 56% hits. inhibition, % at 24.9 µM;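 active means mean loss of cell viability signal at or above a set limit, and enough replicates individually reaching it; inconclusive means meets only the mean limit or only the replicate share; inactive means meets neither condition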
Each line names hits and unclear results; the compound was inactive in the other large screens (follow-up assays come after a bar, where shown).

CC(=O)NC[C@@H]1[C@@H](c2ccc(-c3ccccc3)cc2)[C@H](CO)N1C(=O)C1CC1	T cruzi growth-1 99 (no result: IDH1 R132H inh) | T cruzi growth-2 inactive | T cruzi growth-3 inactive | NIH3T3 tox inactive | NIH3T3 tox 2 inactive
O=C(O)[C@@H]1[C@@H](CO)[C@@H]2Cn3c(ccc(C4=CCCCC4)c3=O)[C@@H]2N1C(=O)Cc1cccnc1	none (no result: T cruzi growth-1, IDH1 R132H inh)
C[C@@H]1CN([C@H](C)CO)C(=O)c2cccc(NC(=O)c3ccncc3)c2O[C@H]1CN(C)Cc1ccc(-c2ccccc2)cc1	T cruzi growth-1 107 (no result: IDH1 R132H inh) | T cruzi growth-2 inactive | T cruzi growth-3 inactive | NIH3T3 tox 50 | NIH3T3 tox 2 41
C[C@@H]1CN([C@@H](C)CO)C(=O)c2cccc(NC(=O)c3ccncc3)c2O[C@H]1CN(C)Cc1ccc(-c2ccccc2)cc1	T cruzi growth-1 105 (no result: IDH1 R132H inh) | T cruzi growth-2 inactive | T cruzi growth-3 inactive | NIH3T3 tox inactive | NIH3T3 tox 2 55
C[C@H](CO)N1C[C@H](C)[C@H](CN(C)S(=O)(=O)c2cccc(F)c2)Oc2ncc(C#CC3CCCCC3)cc2C1=O	none (no result: T cruzi growth-1)
CN(C)CC(=O)N1[C@H](C(=O)NC2CCCC2)[C@@H](CO)[C@@H]2Cn3c(ccc(-c4ccc(F)cc4)c3=O)[C@@H]21	T cruzi growth-1 105 (no result: IDH1 R132H inh) | T cruzi growth-2 inactive | T cruzi growth-3 inactive | NIH3T3 tox inactive | NIH3T3 tox 2 inactive
CNC[C@@H]1OCCCC[C@H](C)Oc2ccc(NS(=O)(=O)c3ccc(C)cc3)cc2C(=O)N([C@@H](C)CO)C[C@H]1C	none (no result: IDH1 R132H inh)
COc1cccc(-c2ccc3c(c2)O[C@H](CN(C)C(=O)C2CCCCC2)[C@@H](C)CN([C@@H](C)CO)S3(=O)=O)c1	T cruzi growth-1 97 (no result: IDH1 R132H inh) | T cruzi growth-2 111 | T cruzi growth-3 inactive | NIH3T3 tox inactive | NIH3T3 tox 2 76
C/C=C/c1cnc2c(c1)C(=O)N([C@H](C)CO)C[C@H](C)[C@H](CN(C)C(=O)c1cnccn1)O2	none (no result: T cruzi growth-1)
COc1ccc(NC(=O)N2CC(=O)N3[C@H](CO)[C@H](c4ccc(Br)cc4)[C@H]3C2)cc1	none (no result: T cruzi growth-1, IDH1 R132H inh)
COc1cccc(NC(=O)N(C)C[C@@H]2Oc3ncc(C#Cc4ccccc4)cc3C(=O)N([C@H](C)CO)C[C@H]2C)c1	T cruzi growth-1 121 (no result: GASC1 inh) | T cruzi growth-2 106 | T cruzi growth-3 111 | NIH3T3 tox inactive | NIH3T3 tox 2 28
O=C(Cn1c(=O)oc2ccccc21)Nc1ccc2c(c1)oc1ccccc12	none (no result: Pf Dd2 growth, T cruzi growth-1, GASC1 inh)
CN1c2ccc(C3=CCCCC3)cc2[C@@H]2[C@@H](CCN2C(=O)C2CCCCC2)[C@H]1CO	none (no result: T cruzi growth-1, IDH1 R132H inh)
CCS(=O)(=O)N1CCCCN2[C@@H](CO)[C@@H](c3ccc(-c4ccccc4F)cc3)[C@@H]2C1	T cruzi growth-1 106 (no result: IDH1 R132H inh) | T cruzi growth-2 inactive | T cruzi growth-3 inactive | NIH3T3 tox inactive | NIH3T3 tox 2 57
C[C@H](CO)N1C[C@H](C)[C@@H](CN(C)Cc2ccc(Cl)c(Cl)c2)Oc2c(NC(=O)Nc3ccc(C(F)(F)F)cc3)cccc2C1=O	T cruzi growth-1 inconclusive | T cruzi growth-2 inactive | T cruzi growth-3 inactive | NIH3T3 tox inactive | NIH3T3 tox 2 inactive
O=C(Nc1ccccc1)N1CCCCN2[C@H](C1)[C@H](c1ccc(-c3ccccc3F)cc1)[C@@H]2CO	T cruzi growth-1 113 (no result: IDH1 R132H inh) | T cruzi growth-2 108 | T cruzi growth-3 inactive | NIH3T3 tox inactive | NIH3T3 tox 2 inconclusive
CNC[C@H]1Oc2c(N)cccc2C(=O)N([C@H](C)CO)C[C@@H]1C	none
CO[C@H]1CN(C)C(=O)c2cc(NC(=O)C3CC3)ccc2OC[C@@H](C)N(Cc2ccncc2)C[C@H]1C	none (no result: Pf Dd2 growth)
CC=Cc1ccc2n(c1=O)C[C@@H]1[C@@H](CO)[C@H](C(=O)NCc3ccccc3Cl)N(S(C)(=O)=O)[C@H]21 (mixture of isomers)	T cruzi growth-1 98 (no result: Pf Dd2 growth, IDH1 R132H inh) | T cruzi growth-2 inactive | T cruzi growth-3 inactive | NIH3T3 tox inactive | NIH3T3 tox 2 inactive
C[C@H](CO)N1C[C@H](C)[C@H](CN(C)Cc2cccc(O)c2)OCc2ccccc2-c2c(n(C)c3ccccc23)C1=O	none (no result: T cruzi growth-1, GASC1 inh, IDH1 R132H inh)
C[C@H](CO)N1C[C@H](C)[C@H](CN(C)Cc2ccc(-c3ccccc3)cc2)Oc2cc(C#C[C@@H](C)O)ccc2S1(=O)=O	T cruzi growth-1 103 | T cruzi growth-2 96 | T cruzi growth-3 115 | NIH3T3 tox 52 | NIH3T3 tox 2 102
O=C(Nc1ccc(C(F)(F)F)cc1)Nc1ccc2c(c1)[C@@H]1C[C@H](CC(=O)N3CCc4ccccc4C3)O[C@H](CO)[C@@H]1O2	T cruzi growth-1 119 | T cruzi growth-2 inactive | T cruzi growth-3 122 | NIH3T3 tox inactive | NIH3T3 tox 2 inactive
COc1ccc2c3c(n(C)c2c1)[C@H](CO)N(C(=O)Nc1ccc(F)cc1)CC31CN(C(=O)CC2CC2)C1	none (no result: T cruzi growth-1, IDH1 R132H inh)
O=C(C[C@H]1CC[C@@H]2[C@H](COC[C@@H](O)CN2CCC(F)(F)F)O1)NCC1CCCCC1	T cruzi growth-1 107.5 (no result: IDH1 R132H inh) | T cruzi growth-2 inactive | T cruzi growth-3 inactive | NIH3T3 tox inactive | NIH3T3 tox 2 inactive
C[C@@H]1CCCCO[C@H](CN(C)C(=O)Nc2ccc(C(F)(F)F)cc2)[C@H](C)CN([C@@H](C)CO)C(=O)c2cc(NC(=O)NC3CCCCC3)ccc2O1	T cruzi growth-1 117 | T cruzi growth-2 110 | T cruzi growth-3 inactive | NIH3T3 tox inactive | NIH3T3 tox 2 inconclusive
C[C@@H]1CN([C@H](C)CO)C(=O)c2cc(NC(=O)Nc3ccc(F)cc3)ccc2O[C@@H](C)CCCCO[C@@H]1CN(C)Cc1ccc(C(F)(F)F)cc1	Pf Dd2 growth -82, T cruzi growth-1 100 | T cruzi growth-2 inactive | T cruzi growth-3 114 | NIH3T3 tox inactive | NIH3T3 tox 2 inactive
COc1cccc(NC(=O)N2C[C@@H](O)COC[C@@H]3O[C@H](CC(=O)NC4CCCC4)CC[C@H]32)c1	none (no result: IDH1 R132H inh)
O=C(Nc1cc(F)ccc1F)N1CCCCN2[C@H](CO)[C@H](c3ccc(-c4ccncc4)cc3)[C@H]2C1	T cruzi growth-1 100.5 (no result: IDH1 R132H inh) | T cruzi growth-2 111.2 | T cruzi growth-3 inactive | NIH3T3 tox inactive | NIH3T3 tox 2 inactive

Screens (PubChem)
